Measured values taken from article PMC5959779 (ACS chemical biology, 2018).
Read-outs that look alike come from different tables or passages of the source. Peptide text beside a SMILES is read from it. * marks the point of attachment. Cbz = O=C(OCc1ccccc1)*; CH2F = FC*

Legend:
caspase-8 wild-type = assay: differential scanning fluorimetry thermal stability; format: binding; conditions: DSF; for TM Values, Wild Type: zinc salts at 50 μM
caspase-8 C360A = assay: as above; format: binding; conditions: DSF; for TM Values, C360A: zinc salts at 50 μM; for effect on Tm of caspase-8 C360A: incubation with other metals
caspase-3 [1] = molecular target: T1, caspase-3 (Homo sapiens, UniProt P42574); assay: caspase-3 cleavage of fluorogenic tetrapeptide substrate DEVD-AMC; format: biochemical
T1 sequence (P42574 29-175 limits assumed): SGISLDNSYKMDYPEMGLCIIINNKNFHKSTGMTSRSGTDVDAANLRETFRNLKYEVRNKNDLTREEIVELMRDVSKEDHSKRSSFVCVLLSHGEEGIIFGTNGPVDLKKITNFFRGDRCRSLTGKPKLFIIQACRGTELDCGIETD
T1 sequence (P42574 176-277 limits assumed): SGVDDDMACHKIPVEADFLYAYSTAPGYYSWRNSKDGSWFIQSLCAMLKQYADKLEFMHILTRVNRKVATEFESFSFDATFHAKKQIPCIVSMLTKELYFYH

caspase-7 [2] = molecular target: T2, caspase-7 (Homo sapiens, UniProt P55210); assay: caspase-7 cleavage of fluorogenic tetrapeptide substrate DEVD-AMC; format: biochemical
T2 sequence (P55210 24-198 limits assumed): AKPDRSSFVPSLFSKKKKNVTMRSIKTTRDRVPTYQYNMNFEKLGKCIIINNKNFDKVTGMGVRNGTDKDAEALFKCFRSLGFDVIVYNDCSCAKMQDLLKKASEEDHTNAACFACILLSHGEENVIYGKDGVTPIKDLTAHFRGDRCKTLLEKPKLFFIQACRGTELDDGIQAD
T2 sequence (P55210 207-303 limits assumed): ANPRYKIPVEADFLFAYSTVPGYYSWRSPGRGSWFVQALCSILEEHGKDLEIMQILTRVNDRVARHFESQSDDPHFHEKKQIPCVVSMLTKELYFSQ

caspase-8 [3] = molecular target: T3, caspase-8 (Homo sapiens, UniProt Q14790); assay: caspase-8 cleavage of fluorogenic tetrapeptide substrate LEHD-AMC; format: biochemical
caspase-3 [4] = molecular target: T1, caspase-3; assay: caspase-3 cleavage of protein substrates PAK2 and PARP, metal panel; format: biochemical
caspase-7 [5] = molecular target: T2, caspase-7; assay: caspase-7 cleavage of protein substrate PAK2, metal panel; format: biochemical
caspase-8 [6] = molecular target: T3, caspase-8; assay: caspase-8 cleavage of procaspase-7; format: biochemical; conditions: metal panel
[7] = read-out: KD for zinc; cited from earlier work
caspase-6 [8] = molecular target: T4, caspase-6 (Homo sapiens, UniProt P55212); assay: caspase-6 cleavage of preferred fluorogenic tetrapeptide substrate; format: biochemical
T4 sequence (P55212 24-179 limits assumed): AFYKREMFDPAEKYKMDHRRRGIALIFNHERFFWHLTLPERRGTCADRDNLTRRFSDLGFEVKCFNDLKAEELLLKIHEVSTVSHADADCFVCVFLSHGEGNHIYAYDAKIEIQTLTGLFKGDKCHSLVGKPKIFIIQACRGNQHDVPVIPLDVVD
T4 sequence (P55212 194-293 limits assumed): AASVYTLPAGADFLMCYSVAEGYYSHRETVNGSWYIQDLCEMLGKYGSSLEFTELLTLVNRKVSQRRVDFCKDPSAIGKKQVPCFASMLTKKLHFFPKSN

caspase-3 [9] = molecular target: T1, caspase-3; assay: zincon colorimetric zinc-binding stoichiometry; conditions: zincon absorbance at 620 nm
Summary of the method: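 Caspase-3 and -7 were tested alone or with the active site occupied by zVAD; caspase-8 wild type and C360A were also tested. Mean ± SEM from three experiments on three separate days.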

caspase-3 [10] = molecular target: T1, caspase-3; assay: Fluozin-3 competition zinc affinity; format: binding; conditions: competition with Fluozin-3
Summary of the method: (§1)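 Caspase titrated into reactions holding a constant amount of zinc and the fluorescent zinc indicator Fluozin-3. Each reaction was left to reach equilibrium, then Fluozin-3 fluorescence was read, with signal falling as caspase competed for zinc. Mean ± SEM from three experiments on three separate days.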

caspase-6 [11] = molecular target: T4, caspase-6; assay: Fluozin-3 competition zinc affinity; format: binding; conditions: competition with Fluozin-3
Summary of the method: as §1

caspase-8 [12] = molecular target: T3, caspase-8; assay: Fluozin-3 competition zinc affinity; format: binding; conditions: competition with Fluozin-3
Summary of the method: as §1

caspase-8 [13] = molecular target: T3, caspase-8; assay: size exclusion chromatography of caspase-8 oligomeric state; conditions: SEC after incubation
Summary of the method: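 Oligomeric state of caspase-8 was resolved by size-exclusion chromatography into dimer and monomer peaks. Protein was run alone, after incubation with zVAD-FMK, or after inhibitor incubation followed by increasing zinc. Peak fractions were quantified as mean ± SEM from three experiments on three separate days.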

caspase-3 [14] = molecular target: T1, caspase-3; conditions: cited from earlier work
caspase-6 [15] = molecular target: T4, caspase-6; conditions: read-out: IC50 (unbuffered); cited from earlier work
[16] = tested on: caspase-7 variant H131A/C171A; assay: activity of caspase-7 variant in absence and presence of ZnCl2; format: biochemical; conditions: presence vs absence of ZnCl2
[17] = metal panel, peptide substrate DEVD-AMC
[18] = panel of biologically relevant metals
[19] = read-out: IC50 Values Unbuffered, total zinc, no zinc buffer, 10 nM caspase
[20] = zinc buffered (NTA), mixed model of inhibition, global fit

T3 sequence (Q14790 217-374 limits assumed): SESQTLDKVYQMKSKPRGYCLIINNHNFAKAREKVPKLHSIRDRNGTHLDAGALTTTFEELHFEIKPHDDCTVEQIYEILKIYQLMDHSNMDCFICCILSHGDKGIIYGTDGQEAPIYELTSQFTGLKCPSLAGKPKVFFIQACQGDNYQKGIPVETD
T3 sequence (Q14790 385-479 limits assumed): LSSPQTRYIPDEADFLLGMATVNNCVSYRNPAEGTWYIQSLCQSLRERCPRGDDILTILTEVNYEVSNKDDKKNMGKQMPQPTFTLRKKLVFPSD

## CC[C@H](C)[C@H](NC(C)=O)C(=O)N[C@@H](CCC(=O)O)C(=O)N[C@H](C(=O)N[C@H](C=O)CC(=O)O)[C@@H](C)O [Ac-IETD-CHO, acetyl-Ile-Glu-Thr-Asp-aldehyde, reference compound] (Ac-IETD-aldehyde)
caspase-8 wild-type
  Tm increase: 27 °C
  TM Values, Wild Type: 75.5 ± 0.3 °C
caspase-8 C360A
  TM Values, C360A: 46.4 ± 0.2 °C

## [Cd] [Cadmium, cadmium]
caspase-3 [1]; [17]
  activity remained: 39%
caspase-7 [2]; [17]
  activity remained: 84%
caspase-8 [3]; metal panel, peptide substrate LEHD-AMC
  activity remained: 12%
caspase-3 [4]
  effect on cleavage of protein substrate PARP: inhibitory effect
caspase-7 [5]
  effect on cleavage of protein substrate PAK2: had an inhibitory effect
caspase-8 [6]
  effect on cleavage of procaspase-7 (C186A): minor impact

## [Cu] [Copper, copper]
caspase-3 [4]
  effect on cleavage of protein substrate PAK2: did not observe
caspase-8 [6]
  effect on cleavage of procaspase-7 (C186A): minor impact
caspase-8 C360A
  effect on Tm of caspase-8 C360A: failed to significantly alter

## COc1ccc(N(CC(=O)O)CC(=O)O)c(OCCOc2cc(-c3c4cc(F)c(=O)cc-4oc4cc(O)c(F)cc34)ccc2NCC(=O)O)c1 [Fluozin-3]
[7]
  Kd: 15 nM

## [Zn+2] [Zinc, zinc]
caspase-3 [1]; [18]
  effect on peptide substrate cleavage: inhibited
caspase-3 [1]; [19]
  IC50: 104 ± 26 nM
caspase-3 [1]; [20]
  Ki: 6.9 nM
caspase-6 [8]; [19]
  IC50: 4530 ± 1100 nM
caspase-6 [8]; zinc buffered (NTA), assumed noncompetitive
  Ki: 2.6 nM
caspase-7 [2]; [18]
  effect on peptide substrate cleavage: inhibited
caspase-7 [2]; [19]
  IC50: 1580 ± 750 nM
caspase-7 [2]; zinc buffered (citrate), mixed model of inhibition, global fit
  Ki: 76.1 nM
caspase-8 [3]; [18]
  effect on peptide substrate cleavage: inhibited
caspase-8 [3]; [19]
  IC50: 367 ± 38 nM
caspase-8 [3]; [20]
  Ki: 4.3 nM
caspase-3 [4]
  effect on cleavage of protein substrate PARP: inhibitory effect
caspase-8 [6]
  effect on cleavage of procaspase-7 (C186A): significant impact
caspase-3 [9]
  zincs bound per caspase monomer (stoichiometry): three
caspase-3 [10]
  zinc affinity (KD via Cheng-Prusoff): low nanomolar affinity
caspase-6 [11]
  zinc affinity (KD via Cheng-Prusoff): low nanomolar affinity
caspase-8 [12]
  zinc affinity (KD via Cheng-Prusoff): low nanomolar affinity
caspase-8 [13]
  caspase-8 eluting as dimer: 10%
  caspase-8 eluting as monomer: 90%
caspase-8 C360A
  destabilization of caspase-8 C360A (Tm decrease): 5 °C
caspase-3 [14]
  zinc concentration at which caspase-3 is inhibited: ≥ 1.7 nM
caspase-6 [15]
  IC50: 4500 nM

## O=C(O)c1ccccc1NN=C(N=Nc1cc(S(=O)(=O)O)ccc1O)c1ccccc1 [Zincon]
[7]
  Kd: 12000 nM

## [Cl-].[Cl-].[Zn+2] [ZnCl2]
caspase-3 [4]
  effect on cleavage of protein substrate PAK2: completely inhibited
caspase-7 [5]
  effect on cleavage of protein substrate PAK2: inhibited
caspase-8 wild-type
  destabilization of caspase-8 (Tm decrease): approximately 3 °C
  TM Values, Wild Type: 44.5 ± 0.4 °C
caspase-8 C360A
  destabilization of caspase-8 C360A (Tm decrease): 5 °C
  TM Values, C360A: 41.5 ± 0.9 °C
[16]
  inhibition of variant activity: inhibited by zinc in a similar fashion to wild-type

## O=S(=O)([O-])[O-].[Zn+2] [ZnSO4]
caspase-3 [4]
  effect on cleavage of protein substrate PAK2: completely inhibited
caspase-7 [5]
  effect on cleavage of protein substrate PAK2: inhibited
caspase-8 wild-type
  destabilization of caspase-8 (Tm decrease): approximately 3 °C
  TM Values, Wild Type: 44.8 ± 0.3 °C
caspase-8 C360A
  destabilization of caspase-8 C360A (Tm decrease): 5 °C
  TM Values, C360A: 41.6 ± 0.6 °C

## [Ca+2] [calcium]
caspase-8 C360A
  effect on Tm of caspase-8 C360A: failed to significantly alter

## [Co] [cobalt]
caspase-3 [4]
  effect on cleavage of protein substrate PAK2: did not observe

## [Fe] [iron]
caspase-8 C360A
  effect on Tm of caspase-8 C360A: failed to significantly alter

## CC(NC(=O)C(NC(=O)OCc1ccccc1)C(C)C)C(=O)NC(CC(=O)O)C(=O)CF (stereo not drawn) [zVAD-FMK, carbobenzoxy-Val-Ala-Asp-fluoromethylketone, reference compound] (Cbz-Val-Ala-Asp-CH2F; configuration not given here)
caspase-3 [1]; two-hour incubation
  inhibition of caspase activity: completely inhibited
caspase-7 [2]; two-hour incubation
  inhibition of caspase activity: completely inhibited
caspase-8 [13]
  caspase-8 eluting as dimer: 63%
  caspase-8 eluting as monomer: 37%
